Assay results gathered from unrelated publications.
Each line is one published result; the experiments were not run side by side.
Target: 5-hydroxytryptamine receptor 2A (HTR2A, Homo sapiens, UniProt P28223)
Concentration: 10 µM

SMILES | assay | endpoint | value
CCN(CC)CCCC[C@H](NC(=O)[C@H](CC(C)C)NC(=O)[C@H](C)NC(=O)[C@H](Cc1ccccc1)NC(=O)c1ccc(C(C)(C)C)cc1)C(=O)N[C@@H](CO)C(=O)OC | ligand displacement, radioligand | inhibition | 39%
CSC[C@@]12C[C@@H]1[C@@H](n1cnc3c(NC(C4CC4)C4CC4)nc(I)nc31)[C@H](O)[C@@H]2O | ligand displacement, radioligand | inhibition | 24%
Clc1ccc2c(C3CCN(CCc4c[nH]c5ccccc45)CC3)c[nH]c2c1 | ligand displacement, radioligand | inhibition | 99%
Nc1ncc(-c2nc(N3CCOCC3)nc(N3CCOCC3)n2)c(C(F)F)n1 | cell-free assay, radioligand | remaining signal | 98.1%
COCCN(CCOC)C(=O)[C@@]12C[C@@H]1[C@@H](n1cnc3c(NC(C4CC4)C4CC4)nc(Cl)nc31)[C@H](O)[C@@H]2O | ligand displacement, radioligand | inhibition | 0%
COc1cc2c3c(c1OC)-c1cc4c(cc1CC3N(C)CC2)OCO4 (racemic) | ligand displacement, radioligand | inhibition | 89.3%
Nc1c(C(=O)NCc2ccc(C(=O)NCCCC3CCCCC3)cc2)cnn1-c1ccccc1 | ligand displacement | inhibition | 23.7%
COCCN(CCOC)C(=O)[C@@]12C[C@@H]1[C@@H](n1cnc3c(N)nc(Cl)nc31)[C@H](O)[C@@H]2O | ligand displacement, radioligand | inhibition | 3%
CCc1ccccc1C(=O)Nc1n[nH]c2c(C)c(F)c(C3C(C#N)=C(C)N(C)C(C)=C3C#N)cc12 | ligand displacement | inhibition | 14.8%
COCc1c(-c2cc3cc(C)cc(OC)c3s2)c2c(N)ncnn2c1CN1CCNC(=O)C1 | ligand displacement, radioligand | inhibition | 23%
